# The source made the active and inactive calls. No cut-off for these calls is given here.
# Experiments:
# [1] = system: Drosophila melanogaster; test: Adulticidal activity against adult Drosophila melanogaster (males/females 1:1 ratio) assessed as mortality measured after 3 hr; assay type: functional
# Summary of the method: (§1)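 Topical dose applied to the abdomen of ice-immobilised adults, 5–7 days old, in 0.5 μL acetone. Controls received acetone only. Flies were held at 25 °C, RH >60%, on a 12 h light/dark cycle. Thirty flies per dose, three replicates. Survival was recorded 3 h after treatment. Mortality means inability to move, with recovery checked.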
# [2] = system: Drosophila melanogaster; test: Adulticidal activity against adult Drosophila melanogaster (males/females 1:1 ratio) assessed as mortality at 0.5 ng/adult measured after 3 hr; assay type: functional, organism-based
# [3] = system: Drosophila melanogaster; test: Adulticidal activity against adult Drosophila melanogaster (males/females 1:1 ratio) assessed as mortality at 1 ng/adult measured after 3 hr; assay type: functional, organism-based
# [4] = system: Drosophila melanogaster; test: Adulticidal activity against adult Drosophila melanogaster (males/females 1:1 ratio) assessed as mortality at 2 ng/adult measured after 3 hr; assay type: functional, organism-based; summary of the method: as §1
# [5] = system: Drosophila melanogaster; test: Adulticidal activity against adult Drosophila melanogaster (males/females 1:1 ratio) assessed as mortality at 20 ng/adult measured after 3 hr; assay type: functional, organism-based; summary of the method: as §1
SMILES,LD50 [1] [µg],Activity [2],Activity [3],Activity [4],Activity [5]
COc1ccc2c(c1OC)CN1CCc3cc4c(cc3[C@@H]1C2)OCO4 [CANADINE],2.5,,,,
C[C@H]1CC=CC(=O)O1 [(+)-(6S)-PARASORBIC ACID],1.44,inactive,inactive,Active,Active
C=C(C)[C@H]1Cc2c(ccc3c2O[C@@H]2COc4cc(OC)c(OC)cc4[C@@H]2C3=O)O1 [ROTENONE],3.68,,,,
C[C@@H]1CC[C@H]2[C@H](C)CC[C@@H](c3ccoc3)N2C1 [(-)-7-EPI-DEOXYNUPHARIDINE],0.9,,,,

# — ChEMBL document CHEMBL3045078, “Insecticidal effect and chemical composition of the volatile oil from Bergenia ligulata” (2011)
